Residual activity, inhibition and residual binding, % of control data for one molecule are collected here from ChEMBL document CHEMBL3259708, “Thienoquinolines as novel disruptors of the PKCε/RACK2 protein-protein interaction” (J Med Chem, 2014).

The source made the active and inactive calls. The rule behind the calls is not given here.

Assay [1] addresses Serine/threonine-protein kinase pim-3 (Homo sapiens) (UniProt Q86V86). Put plainly: Inhibition of PIM3 (unknown origin) at 25 uM; values are per cent of control.
The target in assay [2] is Protein kinase C beta type (Homo sapiens) (UniProt P05771). Put plainly: Inhibition of recombinant GST-tagged PKCbeta2 (unknown origin)-His-tagged RACK1 interaction after 1 hr by ELISA-based assay relative to untreated control. The method, boiled down: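 ELISA: 200 ng His-tagged RACK1 coated overnight at 4 °C; agent added 30 min at room temperature; 500 ng GST-PKCβII activated with CaCl2, phosphatidylserine and TPA for 10 min, then bound 1 h; detected with anti-GST and HRP secondary, ABTS colour at 420 nm.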
(In general: ELISA stands for enzyme-linked immunosorbent assay.)

Assay [3] has as its target Tyrosine-protein kinase BTK (Homo sapiens) (UniProt Q06187). The assay can be described thus: Inhibition of BTK (unknown origin) at 25 uM; values are per cent of control.
Assay [4] deals with Mitogen-activated protein kinase 3 (Homo sapiens) (UniProt P27361). Put plainly: Inhibition of ERK1 (unknown origin) at 25 uM; values are per cent of control.
The target of assay [5] is Protein kinase C beta type (Homo sapiens) (UniProt P05771). Put plainly: Inhibition of PKCbeta1 (unknown origin) at 50 uM.
Assay [6] concerns the target T1, NUAK family SNF1-like kinase 1 (Homo sapiens) (UniProt O60285).
T1 sequence (whole entry): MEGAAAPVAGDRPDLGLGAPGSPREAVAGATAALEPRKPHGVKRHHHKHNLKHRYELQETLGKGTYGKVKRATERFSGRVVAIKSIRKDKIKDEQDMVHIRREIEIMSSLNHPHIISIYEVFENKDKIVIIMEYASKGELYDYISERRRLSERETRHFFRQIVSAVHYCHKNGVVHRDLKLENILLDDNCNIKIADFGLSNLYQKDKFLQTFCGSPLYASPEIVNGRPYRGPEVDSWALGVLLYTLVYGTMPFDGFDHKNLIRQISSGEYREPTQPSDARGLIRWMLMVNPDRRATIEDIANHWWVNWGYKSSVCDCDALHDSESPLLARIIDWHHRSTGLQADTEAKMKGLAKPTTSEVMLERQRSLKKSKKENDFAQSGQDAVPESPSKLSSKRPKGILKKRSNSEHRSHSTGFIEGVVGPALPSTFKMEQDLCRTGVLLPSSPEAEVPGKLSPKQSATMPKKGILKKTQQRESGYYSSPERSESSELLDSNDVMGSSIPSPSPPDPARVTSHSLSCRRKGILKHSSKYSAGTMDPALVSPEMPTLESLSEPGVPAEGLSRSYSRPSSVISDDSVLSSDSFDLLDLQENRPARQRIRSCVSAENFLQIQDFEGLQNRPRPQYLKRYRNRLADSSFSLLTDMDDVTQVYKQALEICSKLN
Put plainly: Inhibition of NUAK1 (unknown origin) at 25 uM; values are per cent of control.

For assay [7], the target named is T2, Protein kinase C epsilon type (Homo sapiens) (UniProt Q02156).
T2 sequence (whole entry): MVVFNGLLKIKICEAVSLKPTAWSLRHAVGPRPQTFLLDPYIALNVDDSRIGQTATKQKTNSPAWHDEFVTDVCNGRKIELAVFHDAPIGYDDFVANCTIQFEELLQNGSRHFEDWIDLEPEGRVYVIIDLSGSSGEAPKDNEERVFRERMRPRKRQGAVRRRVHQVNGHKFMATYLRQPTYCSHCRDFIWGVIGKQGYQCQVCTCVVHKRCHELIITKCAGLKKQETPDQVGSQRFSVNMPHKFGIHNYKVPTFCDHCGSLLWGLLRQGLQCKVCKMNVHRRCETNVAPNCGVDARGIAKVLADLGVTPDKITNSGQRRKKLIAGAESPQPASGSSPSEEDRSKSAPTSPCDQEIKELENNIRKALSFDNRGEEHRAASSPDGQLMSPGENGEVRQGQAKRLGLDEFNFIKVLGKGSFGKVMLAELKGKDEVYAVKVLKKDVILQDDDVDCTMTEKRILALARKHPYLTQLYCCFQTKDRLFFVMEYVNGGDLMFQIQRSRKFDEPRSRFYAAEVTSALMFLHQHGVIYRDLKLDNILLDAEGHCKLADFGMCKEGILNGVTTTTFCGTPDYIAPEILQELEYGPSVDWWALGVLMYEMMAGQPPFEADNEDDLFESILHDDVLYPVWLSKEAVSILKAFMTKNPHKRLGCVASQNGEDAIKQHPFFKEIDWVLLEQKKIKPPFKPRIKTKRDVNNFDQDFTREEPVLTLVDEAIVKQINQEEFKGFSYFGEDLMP
The assay can be described thus: Inhibition of PKCepsilon-induced phosphorylation of MARCKS in human HeLa cells at 50 uM by SDS-PAGE analysis. It counts as cell-based. The essentials: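 HeLa cells serum-starved 16 h, treated with 50 μM agent for 30 min with 100 nM TPA for the last 10 min; 150 μg lysate protein on SDS 8–16% gels, blotted for MARCKS pSer152/156 with tubulin loading control; densitometry of three independent experiments.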

Assay [8] has as its target T2, Protein kinase C epsilon type (Homo sapiens). The assay can be described thus: Inhibition of recombinant PKCepsilon (unknown origin)-MBP-tagged RACK2 interaction at 10 uM after 1 hr by ELISA-based assay relative to untreated control. The conditions noted are these: values are per cent of control. The method, boiled down: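 ELISA: plates coated with 100 ng recombinant PKCε in 20 mM Tris-HCl/100 mM NaCl pH 7.5 overnight at 4 °C, blocked with 3% BSA; PKCε activated 10 min at 30 °C with 60 μg/mL phosphatidylserine and 100 nM TPA; RACK2-MBP preincubated with agent 30 min, then 500 ng added for 1 h binding; anti-RACK2/HRP detection, ABTS at 420 nm; four experiments, quadruplicates, normalized to control; IC50 via CalcuSyn.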

Assay [9] shares this target. Put plainly: Inhibition of TPA-induced PKCepsilon translocation to cell membrane in human PC3 cells at 50 uM by immunofluorescence analysis. It counts as cell-based. The conditions noted are these: PC-3. The method, boiled down:
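PC-3 cells on poly-L-lysine coverslips treated with agent 30 min then 100 nM TPA 5 min; fixed in 4% paraformaldehyde/4% sucrose, permeabilized, stained for PKCε with fluorescent secondary, imaged by microscopy; three independent experiments.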

The target is the same in assay [10]. Put plainly: Inhibition of recombinant PKCepsilon (unknown origin)-MBP-tagged RACK2 interaction at 25 uM after 1 hr by ELISA-based assay relative to untreated control; values are per cent of control.

Chain of Protein kinase C beta type (Homo sapiens) (P05771 2-671 limits assumed): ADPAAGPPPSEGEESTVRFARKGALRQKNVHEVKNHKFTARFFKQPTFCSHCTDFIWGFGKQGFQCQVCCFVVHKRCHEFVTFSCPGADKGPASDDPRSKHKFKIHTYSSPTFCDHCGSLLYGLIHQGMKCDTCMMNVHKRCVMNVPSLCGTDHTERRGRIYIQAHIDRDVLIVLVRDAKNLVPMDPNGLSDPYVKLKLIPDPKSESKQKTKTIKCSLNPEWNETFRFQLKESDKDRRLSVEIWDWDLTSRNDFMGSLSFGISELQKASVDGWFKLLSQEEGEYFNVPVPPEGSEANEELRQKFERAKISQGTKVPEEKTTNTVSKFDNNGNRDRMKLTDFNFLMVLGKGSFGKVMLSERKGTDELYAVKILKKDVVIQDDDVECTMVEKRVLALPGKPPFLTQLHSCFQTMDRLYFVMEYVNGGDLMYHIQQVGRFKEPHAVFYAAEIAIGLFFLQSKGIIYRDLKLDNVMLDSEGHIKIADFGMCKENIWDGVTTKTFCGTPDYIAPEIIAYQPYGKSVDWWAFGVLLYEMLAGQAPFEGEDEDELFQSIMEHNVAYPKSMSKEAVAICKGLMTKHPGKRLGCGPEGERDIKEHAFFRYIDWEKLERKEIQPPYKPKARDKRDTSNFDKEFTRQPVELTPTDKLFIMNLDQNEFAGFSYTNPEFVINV
Chain of Mitogen-activated protein kinase 3 (Homo sapiens) (P27361 whole entry): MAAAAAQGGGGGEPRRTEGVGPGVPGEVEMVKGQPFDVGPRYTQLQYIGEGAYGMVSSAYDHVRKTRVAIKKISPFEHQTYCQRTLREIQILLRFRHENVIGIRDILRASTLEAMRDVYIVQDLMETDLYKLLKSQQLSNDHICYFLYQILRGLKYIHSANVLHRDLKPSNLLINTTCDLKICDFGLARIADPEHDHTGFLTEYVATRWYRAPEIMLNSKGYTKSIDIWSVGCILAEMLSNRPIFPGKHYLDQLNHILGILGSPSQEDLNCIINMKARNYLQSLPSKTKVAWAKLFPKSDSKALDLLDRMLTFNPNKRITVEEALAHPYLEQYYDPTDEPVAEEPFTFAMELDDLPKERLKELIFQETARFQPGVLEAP
Chain of Tyrosine-protein kinase BTK (Homo sapiens) (Q06187 whole entry): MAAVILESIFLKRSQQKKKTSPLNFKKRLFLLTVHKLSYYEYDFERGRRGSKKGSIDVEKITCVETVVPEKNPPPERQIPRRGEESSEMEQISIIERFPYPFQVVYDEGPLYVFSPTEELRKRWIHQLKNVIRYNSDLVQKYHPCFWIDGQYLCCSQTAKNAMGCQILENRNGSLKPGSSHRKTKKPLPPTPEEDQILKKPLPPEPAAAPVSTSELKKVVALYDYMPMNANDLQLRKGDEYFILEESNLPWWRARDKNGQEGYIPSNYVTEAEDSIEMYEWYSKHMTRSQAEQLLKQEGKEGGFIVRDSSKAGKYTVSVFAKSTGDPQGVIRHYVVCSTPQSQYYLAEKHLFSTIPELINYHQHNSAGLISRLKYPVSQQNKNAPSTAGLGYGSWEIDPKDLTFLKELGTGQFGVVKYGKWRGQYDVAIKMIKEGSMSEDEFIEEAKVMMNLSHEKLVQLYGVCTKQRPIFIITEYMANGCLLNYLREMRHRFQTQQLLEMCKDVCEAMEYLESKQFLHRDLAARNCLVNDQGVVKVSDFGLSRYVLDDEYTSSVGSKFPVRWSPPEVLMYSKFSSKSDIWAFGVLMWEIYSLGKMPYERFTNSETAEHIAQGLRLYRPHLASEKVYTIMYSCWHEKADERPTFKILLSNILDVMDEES

For the molecule `CC(=O)c1cccc(NC(=O)c2sc3nc4cc5c(cc4cc3c2N)OCCO5)c1`, the residual activity in [1] was found to be 46%; in [3] it was 42%; in assay [4] it was 55%; in assay [6], 49%; in assay [10], 13.3%. For the same molecule, the inhibition (as a rule, the relative decrease from the control value, in per cent) in [2] was “inactive”. The inhibition in assay [5] was 80%. The inhibition result in assay [7] and in assay [9] was “Active” in each case. Further, the residual binding, % of control in assay [8] was 23.6%.
